Type in all cases: functional
Test [1] deals with Staphylococcus aureus. The test can be described thus: Antibacterial activity against Staphylococcus aureus ATCC 25923 after overnight incubation. The method, boiled down: (§1)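 Broth microdilution per NCCLS: 200 µL of the α-methoxylated fatty acid in Mueller-Hinton broth, inoculated with 10⁵ CFU, incubated overnight at 37 °C. MIC taken as the highest dilution inhibiting growth, compared with an uninoculated chemical-control well. At least three separate experiments, each in duplicate.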

Test [2] concerns Enterococcus faecalis. The test is described as follows: Antibacterial activity against Streptococcus faecalis group D ATCC 29212 after overnight incubation. The method, boiled down: as §1
The test system of test [3] is Pseudomonas aeruginosa. The test is described as follows: Antibacterial activity against Pseudomonas aeruginosa ATCC 27853 after overnight incubation. Summed up: as §1
In test [4] the test system is Escherichia coli. The test is described as follows: Antibacterial activity against Escherichia coli ATCC 25922 after overnight incubation. The method, boiled down:
as §1

Data on three compounds can be found in ChEMBL document CHEMBL1151330, “Facile total synthesis and antimicrobial activity of the marine fatty acids (Z)-2-methoxy-5-hexadecenoic acid and (Z)-2-methoxy-6-hexadecenoic acid” (1998).

In the case of `CCCCCCCCCC/C=C\CC[C@H](OC)C(=O)O`, the MIC in test [1] was 350 µM; in test [2], 350 µM; in test [3] it was greater than 200 µg/mL; in test [4], greater than 200 µg/mL.
For the compound `CCCCCCCCC/C=C\CCCC(OC)C(=O)O` (configuration not stated), the MIC was 350 µM in test [1], 350 µM in test [2], greater than 200 µg/mL in test [3] and greater than 200 µg/mL in test [4].
With `CCCCCCCCCCCCCCC(OC)C(=O)O` (configuration not stated), the MIC in test [1], in test [2], in test [3] and in test [4] was greater than 100 µg/mL each time.

The term MIC denotes the least concentration at which growth counts as inhibited.
